Measured values as given in ChEMBL document CHEMBL1773044, “Potent, selective, and orally bioavailable inhibitors of mammalian target of rapamycin (mTOR) kinase based on a quaternary substituted dihydrofuropyrimidine” (J Med Chem, 2011).

Tests used:
PC-3 = assay: Antiproliferative activity against human PC3 cells after 3 days by CellTiter-Glo luminescent cell viability assay; conditions: PC-3, 72 h
MCF7 = assay: Antiproliferative activity against human MCF7 cells expressing neo/Her2 after 3 days by CellTiter-Glo luminescent cell viability assay; conditions: MCF7, 72 h
[1] = Clearance in mouse at 1 mg/kg, iv; assay type: ADME, organism-based; design: dose 1 mg/kg, route intravenous; conditions: in vivo
Method in brief: (§1)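 Mouse PK: iv dose 1 mg/kg given as a solution in 80% PEG/10% EtOH; po dose 5 mg/kg given as a suspension in MCT (0.5% methylcellulose/0.2% Tween 80).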

[2] = (§2) Oral bioavailability in mouse at 5 mg/kg; assay type: ADME, organism-based; conditions: in vivo; method in brief: as §1
[3] = Half life in mouse at 1 mg/kg, iv; assay type: ADME, organism-based; design: dose 1 mg/kg, route intravenous; conditions: in vivo; method in brief: as §1
[4] = (§3) AUC in mouse at 5 mg/kg, po; assay type: ADME, organism-based, Plasma; design: dose 5 mg/kg, route oral; conditions: plasma; method in brief: as §1
[5] = Plasma protein binding in human; assay type: ADME, cell-free; conditions: read-out: PPB (converted)
[6] = Plasma protein binding in mouse; assay type: ADME, cell-free; conditions: read-out: PPB (converted)
[7] = Plasma protein binding in rat; assay type: ADME, cell-free; conditions: read-out: PPB (converted)
[8] = Volume of distribution at steady state in mouse at 1 mg/kg, iv; assay type: ADME, organism-based; design: dose 1 mg/kg, route intravenous; conditions: in vivo, read-out: Vdss; method in brief: as §1
Mus musculus [9] = assay: as §2; assay type: ADME, organism-based; conditions: in vivo; method in brief: as §1
Mus musculus [10] = assay: as §3; assay type: ADME, organism-based, Plasma; design: dose 5 mg/kg, route oral; conditions: in vivo; method in brief: as §1
[11] = Selectivity ratio of Ki for human recombinant mTOR (1360-2549) over Ki for PI3Kalpha
[12] = molecular target: Serine/threonine-protein kinase mTOR (Homo sapiens, UniProt P42345); assay: Inhibition of human recombinant mTOR expressed in insect cells using 4E-BP1 substrate after 30 mins by fluorescence resonance energy transfer assay
Mus musculus [13] = assay: In vivo inhibition of mTORC2 in NCR nude mouse xenografted with human NCI-PC3 cells assessed as reduction in phosphorylated Akt level at 25 to 100 mg/kg, po administered as single dose relative to control; values are per cent of control; conditions: dose mg/kg 25-100
Mus musculus [14] = assay: In vivo inhibition of mTORC1 in NCR nude mouse xenografted with human NCI-PC3 cells assessed as reduction in phosphorylated S6RP level at 25 to 100 mg/kg, po administered as single dose relative to control; values are per cent of control; conditions: dose mg/kg 25-100

Row | IC50 (PC-3) | IC50 (MCF7) | half-life [3] | fraction unbound [5] | fraction unbound [6] | fraction unbound [7] | Vd [8] | Compound | also measured
1 | 120 nM | 260 nM |  |  |  |  |  | C[C@H]1COCCN1c1nc(-c2ccc(NC(=O)NCCC#N)cc2)nc2c1COC2(C)C | 
2 | 18 nM | 75 nM | 66 min | 0.18 | 0.09 | 0.22 | 1.3 L/kg | CCNC(=O)Nc1ccc(-c2nc(N3CCOC[C@@H]3C)c3c(n2)[C@](C)(CC(C)(C)O)OC3)cc1 | F (Mus musculus [9]): 53%; AUC (Mus musculus [10]): 0.63 µM·h
3 | 74 nM | 193 nM |  |  |  |  |  | CCNC(=O)Nc1ccc(-c2nc(N3CCOC[C@@H]3C)c3c(n2)[C@](C)(CCC#N)OC3)cc1 | 
4 | 28 nM | 27 nM | 16.2 min | 0.23 | 0.14 | 0.21 | 1 L/kg | CCNC(=O)Nc1ccc(-c2nc(N3CCOCC3)c3c(n2)[C@](C)(CC(C)(C)O)OC3)cc1 | F (Mus musculus [9]): 55%; AUC (Mus musculus [10]): 0.66 µM·h
5 | 284 nM | 1200 nM |  |  |  |  |  | CCNC(=O)Nc1ccc(-c2nc(N3CCOC[C@@H]3C)c3c(n2)[C@@](C)(CCOC)OC3)cc1 | 
6 | 15 nM | 15 nM | 19.8 min | 0.13 | 0.06 |  | 1.5 L/kg | CCNC(=O)Nc1ccc(-c2nc(N3CCOC[C@@H]3C)c3c(n2)[C@](C)(CCO)OC3)cc1 | level, % of control (Mus musculus [13]): 15%; level, % of control (Mus musculus [14]): 15%; F (Mus musculus [9]): 110%; AUC (Mus musculus [10]): 0.59 µM·h
7 | 62 nM | 130 nM |  |  |  |  |  | CCNC(=O)Nc1ccc(-c2nc(N3CCOC[C@@H]3C)c3c(n2)[C@](C)(CCOC)OC3)cc1 | 
8 | 130 nM | 29 nM | 78 min | 0.34 | 0.15 | 0.12 | 2.7 L/kg | CCNC(=O)Nc1ccc(-c2nc(N3CCOC[C@@H]3C)c3c(n2)[C@@](C)(CC(C)(C)O)OC3)cc1 | F (Mus musculus [9]): 73%; AUC (Mus musculus [10]): 0.65 µM·h
9 | 330 nM | 1900 nM |  |  |  |  |  | C[C@H]1COCCN1c1nc(-c2ccc(NC(=O)NC[C@@H](O)CO)cc2)nc2c1COC2(C)C | 
10 | 960 nM | 1700 nM |  |  |  |  |  | CCNC(=O)Nc1ccc(-c2nc(N3CCOCC3)c3c(n2)[C@@](C)(CO)OC3)cc1 | 
11 | 41 nM | 100 nM |  |  |  |  |  | CCNC(=O)Nc1ccc(-c2nc(N3CCOC[C@@H]3C)c3c(n2)[C@@](C)(CCC#N)OC3)cc1 | 
12 | 78 nM | 52 nM | 24 min | 0.14 | 0.05 | 0.08 | 1.4 L/kg | CCNC(=O)Nc1ccc(-c2nc(N3CCOC[C@@H]3C)c3c(n2)C(C)(C)OC3)cc1 | level, % of control (Mus musculus [13]): 15%; clearance [1]: 46 mL/min/kg; level, % of control (Mus musculus [14]): 15%; bioavailability [2]: 140%; AUC [4]: 6.1 µM·h

Second part, the molecule before the results:

Row | Compound | IC50 (PC-3) | IC50 (MCF7) | half-life [3] | fraction unbound [5] | fraction unbound [6] | fraction unbound [7] | Vd [8] | also measured
13 | C[C@H]1COCCN1c1nc(-c2ccc(Nc3cccc(=O)[nH]3)cc2)nc2c1COC2(C)C | 120 nM | 120 nM | 132 min | 0.02 | 0.03 | 0.04 | 1.9 L/kg | clearance [1]: 44 mL/min/kg; bioavailability [2]: 7%; AUC [4]: 0.31 µM·h
14 | CCNC(=O)Nc1ccc(-c2nc(N3CCOC[C@@H]3C)c3c(n2)[C@@](C)(CC2CC2)OC3)cc1 | 31 nM | 95 nM |  |  |  |  |  | 
15 | CCNC(=O)Nc1ccc(-c2nc(N3CCOC[C@@H]3C)c3c(n2)[C@](C)(CC2CC2)OC3)cc1 | 100 nM | 340 nM |  |  |  |  |  | 
16 | CCNC(=O)Nc1ccc(-c2nc(N3CCOCC3)c3c(n2)[C@@](C)(CCO)OC3)cc1 | 210 nM | 490 nM |  |  |  |  |  | 
17 | CCNC(=O)Nc1ccc(-c2nc(N3CCOCC3)c3c(n2)C(C)(C)OC3=O)cc1 | 120 nM | 310 nM | 12.6 min | 0.02 | 0.02 | 0.05 | 0.57 L/kg | bioavailability (Mus musculus [9]): 23%; AUC (Mus musculus [10]): 1.5 µM·h
18 | C[C@H]1COCCN1c1nc(-c2ccc(NC(=O)NC3COC3)cc2)nc2c1COC2(C)C | 160 nM | 480 nM |  |  |  |  |  | 
19 | CCNC(=O)Nc1ccc(-c2nc(N3CCOCC3)c3c(n2)[C@@](C)(CC(C)(C)O)OC3)cc1 | 140 nM | 170 nM |  |  |  |  |  | 
20 | CCNC(=O)Nc1ccc(-c2nc(N3C[C@H]4CC[C@@H](C3)O4)c3c(n2)[C@](C)(CCO)OC3)cc1 | 17 nM | 22 nM | 46.2 min | 0.27 | 0.11 | 0.26 | 2 L/kg | F (Mus musculus [9]): 50%; AUC (Mus musculus [10]): 0.78 µM·h
21 | CCNC(=O)Nc1ccc(-c2nc(N3CCOCC3)c3sc(C(C)(C)O)cc3n2)cc1 |  |  |  |  |  |  |  | Ratio Ki [11]: 20; Ki [12]: 3 nM
22 | CCNC(=O)Nc1ccc(-c2nc(N3CCOCC3)c3c(n2)[C@](C)(CO)OC3)cc1 | 220 nM | 280 nM |  |  |  |  |  | 
23 | C[C@H]1COCCN1c1nc(-c2ccc(NC(=O)Nc3cnn(C)c3)cc2)nc2c1COC2(C)C | 52 nM | 160 nM |  |  |  |  |  | 
24 | CCNC(=O)Nc1ccc(-c2nc(N3CCOC[C@@H]3C)c3c(n2)[C@@](C)(CCO)OC3)cc1 | 118 nM | 510 nM | 20.4 min | 0.14 | 0.06 | 0.21 | 2.4 L/kg | F (Mus musculus [9]): 65%; AUC (Mus musculus [10]): 0.43 µM·h
25 | CCNC(=O)Nc1ccc(-c2nc(N3CCOCC3)c3c(n2)[C@](C)(CCO)OC3)cc1 | 16 nM | 48 nM | 42.6 min | 0.22 | 0.17 | 0.24 | 1.5 L/kg | F (Mus musculus [9]): 56%; AUC (Mus musculus [10]): 0.96 µM·h
26 | CCNC(=O)Nc1ccc(-c2nc(N3CCOC[C@@H]3C)c3c(n2)[C@](C)(CCN(C)C)OC3)cc1 | 220 nM | 1100 nM | 34.2 min | 0.41 | 0.22 | 0.33 | 2.6 L/kg | clearance [1]: 76 mL/min/kg; bioavailability [2]: 6%; AUC [4]: 0.14 µM·h
27 | C[C@H]1COCCN1c1nc(-c2ccc(NC(=O)NCCO)cc2)nc2c1COC2(C)C | 46 nM | 66 nM | 25.2 min | 0.28 | 0.19 | 0.3 | 1.5 L/kg | clearance [1]: 53 mL/min/kg; bioavailability [2]: 22%; AUC [4]: 0.81 µM·h
28 | CCNC(=O)Nc1ccc(-c2nc(N3CCOC[C@@H]3C)c3c(n2)[C@](C)(CO)OC3)cc1 | 95 nM | 192 nM |  |  |  |  |  | 
29 | CCNC(=O)Nc1ccc(-c2nc(N3CCOC[C@@H]3C)c3c(n2)[C@@](C)(CO)OC3)cc1 | 450 nM | 530 nM |  |  |  |  |  | 
30 | CCNC(=O)Nc1ccc(-c2nc(N3C[C@H]4CC[C@@H](C3)O4)c3c(n2)[C@@](C)(CCO)OC3)cc1 | 66 nM | 160 nM |  |  |  |  |  | 
31 | CCNC(=O)Nc1ccc(-c2nc(N3CCOC[C@@H]3C)c3c(n2)C(C)(C)OC3=O)cc1 | 60 nM | 220 nM |  |  |  |  |  | 
